Hits are enriched below; roughly 8.7% of the tested compounds scored in any of these assays.
tolC growth inh – blocks growth of E. coli BW25113 tolC mutant; growth inhibition, % at 10 µM (by protocol); AID 573; 65,000 tested, 2.2% active; OD615;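 active = growth inhibition at or above a cutoff equal to the mean over every tested compound plus 3 SD, cut at about 60% in these data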;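 note: growth measured after 20 h incubation at 37 °C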
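Test system – E. coli BW25113 ΔtolC::kan, tolC deletion mutant strain · Detection – OD at 615 nm · Buffer or medium – LB with kanamycin 50 µg/mL · Times – 20 h compound exposure of bacteria at 37 °C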
PTK2B oligo ant – antagonists of human Pyk2 oligomerization. Q14289. 99,000 tested, 0.83% active. Q293 cells, Pyk2 FERM NanoBiT luminescence; hits give low values. AID 1347419. z-score (the deposit names both 25 µM and 10 µM);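 active = Z-score of -3 or lower, scaled per plate to the spread of control and sample wells; inactive = z-score above -3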;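 note: negative z-score means lost luminescence so less FERM oligomerization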
Cav32 inh – inhibitors of human Cav3.2 T-type calcium channel; 100,000 tested, 4% active; O95180; Cav3.2-expressing cells, Fluo-4 calcium fluorescence FDSS; hits give low values; B-score at 10 µM; AID 449739;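 active = single-dose well whose peak fluorescence ratio is a statistical outlier from its plate by either plate-standardised score or position-corrected B-score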
Ecoli WT expand – growth inhibitors of E. coli BW25113 wild type. growth inhibition, % at 100 µM. OD600 absorbance. 98,000 tested, 0.15% active;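 active = growth inhibition above about 50% at one test dose, limit read from the data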;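 note: growth measured after 20 h incubation at 37 °C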
PostGolgi yeast – growth inhibition of a yeast mutant, post-Golgi transport screen. post-Golgi transport phenotypic cell assay. inhibition, % at 10 µM. 98,000 tested, 0.9% active. AID 739;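 note: yeast cells grown in 1536-well plates; yeast grown about 18 h at 30C before absorbance read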
PostGolgi ctrl – yeast control strain growth, post-Golgi counter-screen; efflux-deficient yeast background strain, growth absorbance A615, 16 h; AID 738; inhibition, % at 10 µM; 98,000 tested, 5% active
Hits are given with their value; . = inactive; / = not tested or not shown. Cut-off read from the data, not from the text of the source, unless noted: active = inhibition above about 30%; inactive = the rest.

SMILES	tolC growth inh	PTK2B oligo ant	Cav32 inh	Ecoli WT expand	PostGolgi yeast	PostGolgi ctrl
CCOC(=O)c1cc(C#N)c(Oc2ccc(F)cc2)nc1-c1ccccc1	/	.	.	.	.	36.9
COc1cc(S(=O)(=O)n2c(C)nc3ccccc32)ccc1F	.	.	.	.	.	.
COc1ccccc1NS(=O)(=O)c1cc([N+](=O)[O-])ccc1N/N=C/c1c[nH]c2ccccc12	/	.	.	.	.	31
COCCCN1C(=O)c2ccc(C(=O)O)cc2C1=O	/	.	.	.	.	.
CCCCn1c(CN(C)Cc2ccccc2)nc2c1c(=O)n(C)c(=O)n2C	/	.	.	.	.	.
NS(=O)(=O)c1ccc(NC(=O)CSc2nnc(-c3cnccn3)n2-c2ccccc2)cc1	.	.	.	.	.	.
O=C(NCc1ccco1)C1CCN(C(=O)c2cc3sccc3n2Cc2ccc(F)cc2)CC1	.	.	.	.	.	.
Cc1cccc(/C=c2\s/c(=C\C(=O)C(C)(C)C)[nH]c2=O)c1	/	.	.	.	.	36
Cc1onc(-c2ccccc2)c1C(=O)Nc1nc(-c2cc(F)ccc2F)cs1	.	.	.	.	.	.
N#Cc1cccc(NC(=O)CSc2ccc3c4c(cccc24)C(=O)c2ccccc2-3)c1	/	.	-5.6	.	.	.
O=C(Nc1cc(Cl)ccc1O)C1CCCO1 (stereo not drawn)	.	.	.	.	.	38
CCOCCCNC(=O)Cc1c(C(=O)O)[nH]c2ccc(Cl)cc12	.	/	.	.	.	.
Cc1cccc(S(=O)(=O)Nc2cccc(-c3cn4ccsc4n3)c2)c1	.	.	.	.	.	46
COc1cc(/C=N/NC(N)=S)ccc1OC(=O)c1ccc(C)cc1	/	.	.	.	.	52.5
COc1ccc(/C=N/NS(=O)(=O)c2ccccc2)cc1OC(=O)c1ccc(C)cc1	/	.	/	.	.	.
COC(=O)c1cc(CN2CCN(c3ccccc3C)CC2)ccc1O	/	.	.	.	.	33
COC(=O)C(Cc1ccccc1)NC(=O)COc1ccc(C(C)(C)C)cc1 (stereo not drawn)	/	.	-6.09	.	.	.
COc1ccc(OC)c(-c2cc(C(=O)Nc3c(C)nn(Cc4ccc(Cl)cc4)c3C)no2)c1	.	.	/	.	.	33
O=C(CSc1n[nH]c(-c2ccc(S(=O)(=O)NC3CCCCC3)cc2)n1)N1CCCC1	.	.	.	.	.	32.0
CCn1c(=O)c2c3c(sc2n(C)c1=O)CCC3	.	.	.	.	.	.
CCOC(=O)Cc1csc(NC(=O)c2c(-c3c(Cl)cccc3Cl)noc2C)n1	/	.	-4.85	.	.	.
Cc1cc(NC(=O)c2cc(-c3cccnc3)nc3c(C)c(C)ccc23)no1	.	.	/	.	.	.
N#CCCC12CCCCC1=Nc1ccccc12 (stereo not drawn)	.	.	.	/	/	/
Nc1[nH]n2c(=O)c3c(nc2c1N=Nc1ccccc1)CCCC3	/	.	-9.6	.	.	.
COc1ccc(NC(=O)/C(=C\c2ccc(OS(=O)(=O)c3ccc(C)cc3)cc2)NC(=O)c2ccccc2)cc1	/	.	.	.	.	.
SMILES	tolC growth inh	PTK2B oligo ant	Cav32 inh	Ecoli WT expand	PostGolgi yeast	PostGolgi ctrl
Cc1cc(=O)oc(C)c1C(=O)OCC(=O)c1ccccc1	.	.	.	.	.	.
c1ccc(-c2noc(CSc3nnnn3-c3ccccc3)n2)cc1	.	/	-4.99	.	.	.
C=CCn1c(SCc2nc3ccccc3[nH]2)nnc1-c1cccc(OC)c1	/	.	.	.	.	.
CCOc1ccc(C(=O)NN2C(=O)C3C4C=CC(O4)C3C2=O)cc1 (stereo not drawn)	/	.	.	.	.	.
C=CCOC(=O)C1=C(C)OC(N)=C(C#N)C1c1c(C)nn(-c2ccccc2)c1Cl (stereo not drawn)	.	.	-9.2	.	.	.
CCC1(c2ccccc2)NC(=O)N(CC(=O)Nc2cccc(C#N)c2)C1=O (stereo not drawn)	.	.	.	.	.	.
Cc1ccc(N2CCN(S(=O)(=O)c3ccc(F)c(C)c3)CC2)c(C)c1	.	-3.2	.	.	.	.
N#Cc1c(NC(=O)CSc2nnc(-c3ccccc3O)n2-c2ccccc2)sc2c1CCCC2	.	.	-4.8	.	.	40
O=C(CN(c1ccccc1F)S(=O)(=O)c1ccccc1)N1CCCCCC1	.	.	.	.	.	.
CS(=O)(=O)c1ccccc1-c1nc(-c2ccc(C(F)(F)F)cc2)no1	/	.	.	.	.	31
CCCN1C[C@H](CSC)C[C@@H]2c3cccc4[nH]cc(c34)C[C@H]21	/	/	.	/	/	/
COC(=O)C1=C(C)N=c2s/c(=C/c3cccs3)c(=O)n2C1c1cccs1 (stereo not drawn)	.	.	.	.	.	.
Cc1nc2ccccn2c1C(=O)NCc1cccnc1	.	.	.	.	.	.
O=C(NCc1ccc(OC(F)(F)F)cc1)C1CC(c2c(Cl)cccc2Cl)=NO1 (stereo not drawn)	/	/	.	.	.	31
O=C(Cn1c(=O)n(Cc2ccc3c(c2)OCO3)c(=O)c2ccccc21)N1CCCc2ccccc21	.	.	-7.1	.	.	50
Cc1nn(-c2ccccc2)c2sc(C(=O)O)cc12	.	.	.	.	.	.
Cc1ccc(N(CC(=O)NCc2ccc3c(c2)OCO3)S(=O)(=O)c2c(C)noc2C)cc1	.	/	.	.	.	.
COC(=O)C1=C(C)N=c2s/c(=C3\C(=O)Nc4ccccc43)c(=O)n2C1c1ccccc1 (stereo not drawn)	.	/	/	.	.	39
Cc1ccc(N=Cc2cc(C)n(C3CCCC3)c2C)cc1	/	.	.	.	.	.
Cc1cc(C)c(C)c(OCC(=O)N2CCCCCC2)c1	/	.	.	.	.	.
CC(C)CC(C(=O)Oc1ccc2c3c(c(=O)oc2c1)CCC3)N1C(=O)c2ccccc2C1=O (stereo not drawn)	/	.	/	.	.	.
Clc1ccc(OCc2nnc(-c3ccccc3Br)o2)cc1	63	.	.	.	.	.
CCOC(=O)C1=C(C)OC(N)=C(C#N)C1c1cc(Cl)c(OCC(N)=O)c(OC)c1 (stereo not drawn)	/	.	.	.	.	.
Cc1cc(C2N=C(N)Nc3nc4ccccc4n32)c(C)n1-c1ccccc1Cl (stereo not drawn)	61	.	.	.	.	.
c1ccc(-c2nc(CSc3nnc(-c4cccs4)o3)cs2)cc1	63	.	.	.	.	.
SMILES	tolC growth inh	PTK2B oligo ant	Cav32 inh	Ecoli WT expand	PostGolgi yeast	PostGolgi ctrl
COc1ccccc1N1CCN(C(c2ccc(Cl)cc2)c2nnnn2C(C)(C)C)CC1 (stereo not drawn)	66.0	.	.	.	.	44.1
CN(C)C(=O)C(CCN1CCC(O)(c2ccc(Cl)cc2)CC1)(c1ccccc1)c1ccccc1	/	/	-4.6	/	/	/
CCO[C@@H]1OC(C(=O)N2CCOCC2)=C[C@H](c2ccccc2)[C@H]1CCCO	/	/	.	/	/	/
CCOc1ccc(-n2c(SCC(=O)Nc3ccc4c(c3)OCO4)nc3ccccc3c2=O)cc1	/	.	.	.	.	.
Cc1ccc(S(=O)(=O)Nc2cccc(-c3cn4ccsc4n3)c2)cc1	83	.	.	.	.	46
Cc1ccc(S(=O)(=O)Cn2nnnc2C(CC(C)C)N2CCN(c3ccccc3)CC2)cc1 (stereo not drawn)	/	.	.	/	/	/
O=C1CC(N2CCN(c3nc4ccccc4s3)CC2)C(=O)N1Cc1cccs1 (stereo not drawn)	.	.	.	.	93	102

Compound activity (PubChem)
